Data: ChEMBL document CHEMBL3875163, “Novel urea and bis-urea primaquine derivatives with hydroxyphenyl or halogenphenyl substituents: Synthesis and biological evaluation” (Eur J Med Chem, 2016)
Converted amounts (≈) assume the structure as drawn. The source made the active and inactive calls. The rule behind the calls is not given here.

Columns and labels:
[1] = Growth inhibition of human MCF7 cells by alamar blue assay; format: functional
[2] = Growth inhibition of mouse L1210 cells after 72 hrs by MTT assay; format: functional, cell-based; conditions: L1210, 72 h
[3] = Growth inhibition of human Molt4/C8 cells after 72 hrs by MTT assay; format: functional, cell-based; conditions: MOLT-4, 72 h
[4] = Growth inhibition of human CEM cells after 72 hrs by MTT assay; format: functional, cell-based; conditions: CCRF-CEM
[5] = Growth inhibition of human HeLa cells after 72 hrs by MTT assay; format: functional, cell-based
[6] = Growth inhibition of human MIAPaCa2 cells after 72 hrs by MTT assay; format: functional, cell-based; conditions: MIA PaCa-2, 72 h
[7] = Growth inhibition of human NCI-H460 cells after 72 hrs by MTT assay; format: functional, cell-based; conditions: NCI-H460, 72 h
Summary of the method: (§1)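 Modified NCI DTP protocol: cells in DMEM with 10% FBS, 2 mM glutamine, antibiotics, 37 °C, 5% CO2; seeded 1 × 10^4 to 3 × 10^4 cells/ml on day 0, exposed to five 10-fold dilutions (10^-8 to 10^-4 M) for 72 h; solvent control. MTT read-out; quadruplicate points in three experiments; IC50 by linear regression of growth percentages bracketing 50%.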

[8] = Growth inhibition of human SW620 cells after 72 hrs by MTT assay; format: functional, cell-based; conditions: SW-620, 72 h; summary of the method: as §1
[9] = Growth inhibition of human MCF7 cells after 72 hrs by MTT assay; format: functional, cell-based; conditions: MCF7, 72 h; summary of the method: as §1
MCF7 [10] = experiment: Potency index, ratio of ciplatin IC50 to compound IC50 for human MCF7 cells; format: functional
[11] = Cell cycle arrest in human MCF7 cells assessed as increase in G2/M population at 0.31 uM after 24 hrs by propidium iodide staining based flow cytometry; format: functional
Summary of the method: (§2)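 MCF-7 grown in EMEM with 10% FBS, L-glutamine, pyruvate, insulin; treated 0.31 µM for 24 h, DMSO (0.022%) vehicle control. Cells ethanol-fixed (70%, 24 h, -20 °C), RNase A 20 µg/ml 30 min 37 °C, PI 5.5 µg/ml 10 min dark; 20 000 cells by flow cytometry; G1, S, G2/M fractions; three independent experiments, Newman-Keuls test.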

[12] = Cell cycle arrest in human MCF7 cells assessed as decrease in G1 population at 0.31 uM after 24 hrs by propidium iodide staining based flow cytometry; format: functional; summary of the method: as §2
MCF7 [13] = experiment: Induction of apoptosis in human MCF7 cells assessed as increase in number of late apoptotic/necrotic cells at 0.31 uM after 72 hrs by Annexin-V FITC/propidium iodide staining based flow cytometry; format: functional, cell-based
Summary of the method: (§3)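 MCF-7 treated 0.31 µM for 72 h, DMSO control. Washed cells at 1 × 10^6 per 100 µl Annexin V binding buffer, stained FITC Annexin V plus PI 15 min room temperature in dark; 10 000 cells by flow cytometry (ex 488, em 530/580 nm). Viable, early apoptotic, late apoptotic/necrotic and necrotic fractions; three experiments, Duncan test.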

MCF7 [14] = experiment: Induction of apoptosis in human MCF7 cells assessed as increase in number of necrotic cells at 0.31 uM after 72 hrs by Annexin-V FITC/propidium iodide staining based flow cytometry; format: functional, cell-based; summary of the method: as §3
MCF7 [15] = experiment: Induction of apoptosis in human MCF7 cells assessed as increase in cleaved PARP-1 expression at 0.31 uM after 72 hrs by immunoblot method; format: functional, cell-based
Summary of the method: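 MCF-7 treated at 0.31 µM for up to 72 h, controls DMSO and 1 µM doxorubicin. Lysates (CelLytic M with protease inhibitors), BCA quantification; 5 µg protein on 4-20% gels, nitrocellulose transfer, milk block; anti-PARP-1 (1:1000), GAPDH loading control (1:5000) overnight 4 °C, HRP anti-rabbit 1:2000, ECL detection; three independent experiments.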

[16] = Antioxidant activity assessed as DPPH radical scavenging activity at 100 uM after 20 mins relative to control; format: functional
Summary of the method: (§4)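 Compound in DMSO added to DPPH in absolute ethanol, 0.1 mM final; absorbance at 517 nm after 20 and 60 min at room temperature. At least triplicate.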

Glycine max = experiment: Inhibition of soybean LOX assessed as reduction in conversion of sodium linoleate to 13-hydroperoxylinoleic acid at 1 x 10^-4 M relative to control
Summary of the method: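 Soybean lipoxygenase incubated at room temperature with sodium linoleate (0.1 mM) and test compound (DMSO stocks); formation of 13-hydroperoxylinoleic acid read at 234 nm. Single-point screening at 1 × 10^-4 M; IC50 from several concentrations. At least triplicate.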

[17] = Antioxidant activity assessed as DPPH radical scavenging activity at 100 uM after 60 mins relative to control; format: functional; summary of the method: as §4
[18] = Antioxidant activity assessed as inhibition of AAPH-induced linoleic acid lipid peroxidation at 1 x 10^-4 M by UV-absorbance method relative to control; format: functional
Summary of the method: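 Linoleic acid peroxidation: 16 mM sodium linoleate dispersion in 0.05 M phosphate buffer pH 7.4 at 37 °C under air, initiated by AAPH (40 mM solution); compound at 1 × 10^-4 M; oxidation followed at 234 nm. At least triplicate.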

Staphylococcus aureus [19] = experiment: Antibacterial activity against Staphylococcus aureus ATCC 6538 after 18 hrs by serial microdilution broth assay; format: functional; conditions: ATCC 6538, 18 h
Summary of the method: (§5)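 Broth microdilution MIC per EUCAST for aerobic bacteria in Mueller-Hinton broth, serial dilution 1000 to 0.78125 µg/ml from 10 mg/ml DMSO stocks. Inoculum from trypticase soy broth cultures (18 h, 37 °C), set to 0.5 McFarland in PBS pH 7.4, diluted 1:10. 18 h aerobic incubation at 35 °C in dark, then TTC 0.5 mg/ml for 3 h, HCl-isopropanol, A490. MIC = lowest concentration giving 50% inhibition versus untreated; duplicates.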

Staphylococcus aureus [20] = experiment: Antibacterial activity against methicillin sensitive Staphylococcus aureus ATCC 25923 after 18 hrs by serial microdilution broth assay; format: functional; conditions: ATCC 25923, 18 h
Summary of the method: (§6)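 EUCAST-based broth microdilution in Mueller-Hinton broth. Glycerol stock cultures grown in trypticase soy broth 18 h at 37 °C; inoculum in PBS pH 7.4 at 0.5 McFarland, diluted 1:10 in broth. Compounds from DMSO stocks, 1000 to 0.78125 µg/ml; 18 h aerobic, 35 °C, dark. TTC 0.5 mg/ml added, 3 h, then HCl/isopropanol, A490. MIC = lowest concentration giving 50% inhibition vs untreated; duplicates, averaged.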

Staphylococcus aureus [21] = experiment: Antibacterial activity against methicillin sensitive Staphylococcus aureus ATCC 25213 after 18 hrs by serial microdilution broth assay; format: functional; conditions: ATCC 25213, 18 h; summary of the method: as §5
Staphylococcus aureus [22] = experiment: Antibacterial activity against methicillin resistant Staphylococcus aureus MFBF 10682 after 18 hrs by serial microdilution broth assay; format: functional; conditions: MFBF 10682, 18 h; summary of the method: as §6
Staphylococcus aureus [23] = experiment: Antibacterial activity against methicillin resistant Staphylococcus aureus MFBF 10679 after 18 hrs by serial microdilution broth assay; format: functional; conditions: MFBF 10679, 18 h; summary of the method: as §6
Enterococcus faecalis [24] = experiment: Antibacterial activity against vancomycin susceptible Enterococcus faecalis ATCC 29212 after 18 hrs by serial microdilution broth assay; format: functional; conditions: ATCC 29212, 18 h; summary of the method: as §5
Enterococcus faecalis [25] = experiment: Antibacterial activity against vancomycin resistant Enterococcus faecalis MFBF 11419 after 18 hrs by serial microdilution broth assay; format: functional; conditions: MFBF 11419, 18 h; summary of the method: as §6
Bacillus pumilus = experiment: Antibacterial activity against Bacillus pumilus NCTC 8241 after 18 hrs by serial microdilution broth assay; format: functional; conditions: NCTC 8241, 18 h; summary of the method: as §5
Bacillus cereus = experiment: Antibacterial activity against Bacillus cereus ATCC 11778 after 18 hrs by serial microdilution broth assay; format: functional; conditions: ATCC 11778, 18 h; summary of the method: as §5
Bacillus spizizenii = experiment: Antibacterial activity against Bacillus subtilis ATCC 6633 after 18 hrs by serial microdilution broth assay; format: functional; conditions: ATCC 6633, 18 h; summary of the method: as §5
Pseudomonas aeruginosa [26] = experiment: Antibacterial activity against Pseudomonas aeruginosa ATCC 9027 after 18 hrs by serial microdilution broth assay; format: functional; conditions: ATCC 9027, 18 h; summary of the method: as §6
Pseudomonas aeruginosa [27] = experiment: Antibacterial activity against Pseudomonas aeruginosa ATCC 27853 after 18 hrs by serial microdilution broth assay; format: functional; conditions: ATCC 27853, 18 h; summary of the method: as §5
Pseudomonas aeruginosa [28] = experiment: Antibacterial activity against multi-drug resistant Pseudomonas aeruginosa MFBF after 18 hrs by serial microdilution broth assay; format: functional; summary of the method: as §6
Escherichia coli = experiment: Antibacterial activity against Escherichia coli ATCC 10535 after 18 hrs by serial microdilution broth assay; format: functional; conditions: ATCC 10535, 18 h; summary of the method: as §5
Candida albicans = experiment: Antifungal activity against Candida albicans ATCC 90028 after 18 hrs by serial microdilution broth assay; format: functional; conditions: ATCC 90028, 18 h
Summary of the method: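 Yeast microdilution in RPMI 1640 with glutamine plus 2% glucose, 1000 to 0.78125 µg/ml from 10 mg/ml DMSO stocks. Growth read with XTT (10 mg/ml) mixed 7:1 with menadione (1 mg/ml in acetone), absorbance at 540 nm. MIC taken as lowest concentration giving 50% growth inhibition versus untreated cells; tests in duplicate.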

[29] = Hemolytic activity against human RBC at 100 ug/ml after 1 hr relative to control; format: ADME, cell-based, Erythrocyte; conditions: red blood cells (RBC), read-out: Activity
[30] = Cytotoxicity against HEK cells assessed as reduction in cell viability at 12.5 to 200 ug/ml after 24 hrs by MTT assay; format: toxicity, cell-based; conditions: human, hek293, 24 h
Summary of the method: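 HEK 293 cells, 5 × 10^3 per well, treated next day for 24 h with compound (range within 200 to 1.5625 µg/ml). MTT 0.5 mg/ml in DMEM/10% FBS, 4 h at 37 °C, 5% CO2; formazan in DMSO, A570. Viability as percent of untreated control; triplicates, three independent experiments.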

Row | Compound | IC50 [2] | IC50 [3] | IC50 [4] | IC50 [5] | IC50 [6] | IC50 [7] | IC50 [8] | IC50 [9] | Activity [16] | inhibition (Glycine max) | Activity [17] | inhibition [18] | MIC50 (Staphylococcus aureus [19]) | MIC50 (Staphylococcus aureus [20]) | MIC50 (Staphylococcus aureus [21]) | MIC50 (Staphylococcus aureus [22]) | MIC50 (Staphylococcus aureus [23]) | MIC50 (Enterococcus faecalis [24]) | MIC50 (Enterococcus faecalis [25]) | MIC50 (Bacillus pumilus) | also measured
1 | COc1cccc2c1C(=O)c1c(O)c3c(c(O)c1C2=O)C[C@@](O)(C(=O)CO)C[C@@H]3O[C@H]1C[C@H](N)[C@H](O)[C@H](C)O1 [DOXORUBICIN] | – | – | – | – | – | – | – | – | – | – | – | – | – | – | – | – | – | – | – | – | IC95 [1]: 1 µM
2 | COc1cc(NC(C)CCCNC(=O)NNC(=O)Nc2ccc(F)cc2)c2ncccc2c1 (stereo not given) | 104 µM | ≥ 250 µM | 118 µM | ≥ 250 µM | ≥ 250 µM | > 100 µM | > 100 µM | 0.31 µM | 7.6% | 31.9% | – | – | – | – | – | – | – | – | – | – | Ratio IC50 (MCF7 [10]): 42; Activity [11]: Active; Activity [12]: Active; Activity (MCF7 [13]): Active; Activity (MCF7 [14]): Active; Activity (MCF7 [15]): Active
3 | COc1cc(NC(C)CCCNC(=O)Nc2ccc(C(F)(F)F)cc2)c2ncccc2c1 (stereo not given) | 7.4 µM | 20 µM | 14 µM | 8.3 µM | 8.4 µM | 24 µM | 22 µM | 1.9 µM | 38.9% | 22.4% | 36.4% | 67% | 25 µg/mL (≈ 56 µM) | 35 µg/mL (≈ 78.4 µM) | 50 µg/mL (≈ 112 µM) | > 100 µg/mL | > 100 µg/mL | > 100 µg/mL | > 100 µg/mL | > 100 µg/mL | MIC50 (Bacillus cereus): > 100 µg/mL; MIC50 (Bacillus spizizenii): > 100 µg/mL; MIC50 (Pseudomonas aeruginosa [26]): 100 µg/mL (≈ 224 µM); MIC50 (Pseudomonas aeruginosa [27]): 25 µg/mL (≈ 56 µM); MIC50 (Pseudomonas aeruginosa [28]): 150 µg/mL (≈ 336 µM); MIC50 (Escherichia coli): > 100 µg/mL; MIC50 (Candida albicans): > 100 µg/mL; hemolysis at 1 h, 100 ug/ml [29]: 7.85%; Activity [30]: Non-Toxic
4 | COc1cc(NC(C)CCCNC(=O)Nc2ccc(Br)cc2)c2ncccc2c1 (stereo not given) | 18 µM | 25 µM | 23 µM | 20 µM | 23 µM | 30 µM | 23 µM | 2.6 µM | 46.2% | 37.1% | 46.4% | 80.4% | 50 µg/mL (≈ 109 µM) | > 100 µg/mL | > 100 µg/mL | > 100 µg/mL | > 100 µg/mL | > 100 µg/mL | > 100 µg/mL | 100 µg/mL (≈ 219 µM) | MIC50 (Bacillus cereus): 50 µg/mL (≈ 109 µM); MIC50 (Bacillus spizizenii): 25 µg/mL (≈ 54.7 µM); MIC50 (Pseudomonas aeruginosa [26]): 100 µg/mL (≈ 219 µM); MIC50 (Pseudomonas aeruginosa [27]): 25 µg/mL (≈ 54.7 µM); MIC50 (Pseudomonas aeruginosa [28]): 100 µg/mL (≈ 219 µM); MIC50 (Escherichia coli): > 100 µg/mL; MIC50 (Candida albicans): > 100 µg/mL; hemolysis at 1 h, 100 ug/ml [29]: < 1%; Activity [30]: Non-Toxic
